Source: ChEMBL document CHEMBL2203281, “Microwave assisted synthesis and anti-influenza virus activity of 1-adamantyl substituted N-(1-thia-4-azaspiro[4.5]decan-4-yl)carboxamide derivatives” (Bioorg Med Chem, 2012)
pEC50, pIC50: −log10 of the molar value.

How the values were obtained:
Influenza B virus [1] = assay: Antiviral activity against Influenza B virus (B/HK/5/72) infected in MDCK cells assessed as virus-induced cytopathic effect after 3 days by microscopic analysis; format: functional, cell-based; conditions: B/Hong Kong/05/1972, MDCK, 72 h
Procedure, shortened: (§1)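 Multicycle CPE reduction assay in 96-well MDCK cells. Cells got serial compound dilutions together with influenza virus at multiplicity of infection 0.0004 PFU per cell, then 72 h at 35 °C. CPE was read by microscopic scoring and then by MTS cell viability.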

[2] = Cytotoxicity against dog MDCK cells assessed as cell viability by MTS assay; format: cell-based, Canis lupus familiaris
Influenza A virus [3] = assay: Antiviral activity against Influenza A virus (A/X-31(H3N2)) infected in MDCK cells assessed as virus-induced cytopathic effect after 3 days by microscopic analysis; format: functional, organism-based; conditions: 72 h; procedure, shortened: as §1
[4] = Cytotoxicity against dog MDCK cells assessed as cell morphology alterations by microscopic analysis; format: cell-based, Canis lupus familiaris
Procedure, shortened: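 MDCK cells were exposed to serial compound dilutions and kept 72 h at 35 °C alongside the antiviral plates. MCC is the lowest concentration causing a microscopically detectable change in cell morphology.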

Influenza A virus [5] = assay: Antiviral activity against Influenza A virus (A/X-31(H3N2)) infected in MDCK cells assessed as virus-induced cytopathic effect after 3 days by MTS assay; format: functional, organism-based; procedure, shortened: as §1
Influenza A virus [6] = assay: Antiviral activity against Influenza A virus (A/PR/8/34(H1N1)) infected in MDCK cells assessed as virus-induced cytopathic effect after 3 days by microscopic analysis; format: functional, organism-based, A/Puerto Rico/8/1934(H1N1); procedure, shortened: as §1
Influenza A virus [7] = assay: Antiviral activity against Influenza A virus (A/PR/8/34(H1N1)) infected in MDCK cells assessed as virus-induced cytopathic effect after 3 days by MTS assay; format: functional, organism-based, A/Puerto Rico/8/1934(H1N1); procedure, shortened: as §1
Influenza B virus [8] = assay: Antiviral activity against Influenza B virus (B/HK/5/72) infected in MDCK cells assessed as virus-induced cytopathic effect after 3 days by MTS assay; format: functional, cell-based; conditions: B/Hong Kong/05/1972, MDCK, 72 h; procedure, shortened: as §1
[9] = Selectivity index, ratio of cytotoxic concentration for dog MDCK cells to EC50 for Influenza A virus (A/X-31(H3N2)); format: toxicity, cell-based; conditions: read-out: Ratio EC50
Hemagglutinin = Hemagglutinin (Influenza A virus (strain A/X-31 H3N2), UniProt P03438); assay: Inhibition of hemagglutininin in Influenza A virus (A/X-31(H3N2)) infected in chicken red blood cells assessed as inhibition of hemolysis preincubated for 1 hr prior to addition of red blood cells measured at pH 5.0 by spectrophotometric analysis; format: cell-based
Chain of Hemagglutinin (P03438 whole entry): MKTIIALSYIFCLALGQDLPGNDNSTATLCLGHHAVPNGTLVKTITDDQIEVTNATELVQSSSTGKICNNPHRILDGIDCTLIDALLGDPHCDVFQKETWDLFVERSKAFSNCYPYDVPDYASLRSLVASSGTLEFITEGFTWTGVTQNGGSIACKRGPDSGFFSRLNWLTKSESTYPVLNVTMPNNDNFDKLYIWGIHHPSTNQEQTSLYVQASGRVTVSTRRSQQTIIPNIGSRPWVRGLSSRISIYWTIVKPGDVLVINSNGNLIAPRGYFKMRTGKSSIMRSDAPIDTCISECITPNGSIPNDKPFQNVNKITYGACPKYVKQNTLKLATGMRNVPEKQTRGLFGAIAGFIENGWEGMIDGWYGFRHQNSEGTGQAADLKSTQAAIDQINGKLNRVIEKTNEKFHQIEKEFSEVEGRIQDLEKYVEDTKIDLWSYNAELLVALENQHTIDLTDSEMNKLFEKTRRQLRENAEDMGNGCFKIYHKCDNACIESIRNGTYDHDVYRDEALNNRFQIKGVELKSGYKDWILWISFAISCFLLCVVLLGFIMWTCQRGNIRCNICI
Procedure, shortened: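 Influenza A/X-31 (H3N2) stock was preincubated with serial compound dilutions for 1 h at 37 °C. Chicken RBC were added for 10 min at 37 °C, then pelleted and resuspended in buffer holding the same compound level. pH was lowered to 5.0 for 25 min at 37 °C, then neutralised. Intact RBC were spun out and supernatant OD540 read. IC50 came from dose-response.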

[10] = Influenza A virus, A/Puerto Rico/8/1934(H1N1), MDCK, 72 h

| Compound | pEC50 (Influenza B virus [1]) | CC50 [2] | pEC50 (Influenza A virus [3]) | MCC [4] | pEC50 (Influenza A virus [5]; Influenza A virus, MDCK, 72 h) | pEC50 (Influenza A virus [6]; [10]) | pEC50 (Influenza A virus [7]; [10]) | pEC50 (Influenza B virus [8]) | selectivity ratio [9] | pIC50 (Hemagglutinin) | pEC50 (Influenza A virus [5]; mdck) | pEC50 (Influenza A virus [6]; mdck) | pEC50 (Influenza A virus [7]; mdck) |
| --- | --- | --- | --- | --- | --- | --- | --- | --- | --- | --- | --- | --- | --- |
| CC1SC2(CCCCC2)N(NC(=O)C23CC4CC(CC(C4)C2)C3)C1=O (stereo not drawn) | < 4.00 | > 100 µM | < 4.00 | > 100 µM | < 4.00 | < 4.00 | < 4.00 | < 4.00 |  |  |  |  |  |
| CC1CCC2(CC1)SCC(=O)N2NC(=O)C12CC3CC(CC(C3)C1)C2 (stereo not drawn) | < 4.00 | > 100 µM | < 4.00 | > 100 µM | < 4.00 | < 4.00 | < 4.00 | < 4.00 |  |  |  |  |  |
| CC1CCC2(CC1)SC(C)C(=O)N2NC(=O)C12CC3CC(CC(C3)C1)C2 (stereo not drawn) | < 4.00 | > 100 µM | 5.80 | > 100 µM | 5.85 | < 4.00 | < 4.00 | < 4.00 | > 67 | 5.43 |  |  |  |
| CCC1CCC2(CC1)SCC(=O)N2NC(=O)C12CC3CC(CC(C3)C1)C2 (stereo not drawn) | < 4.00 | > 100 µM | < 4.00 | > 100 µM | 4.68 | < 4.00 | < 4.00 | < 4.00 |  |  |  |  |  |
| CCC1CCC2(CC1)SC(C)C(=O)N2NC(=O)C12CC3CC(CC(C3)C1)C2 (stereo not drawn) | < 4.00 | > 100 µM | 4.29 | > 100 µM | 5.77 | < 4.00 | < 4.00 | < 4.00 |  |  |  |  |  |
| CCCC1CCC2(CC1)SCC(=O)N2NC(=O)C12CC3CC(CC(C3)C1)C2 (stereo not drawn) | < 4.00 | > 100 µM | < 4.00 | > 100 µM | 4.36 | < 4.00 | < 4.00 | < 4.00 |  |  |  |  |  |
| CCCC1CCC2(CC1)SC(C)C(=O)N2NC(=O)C12CC3CC(CC(C3)C1)C2 (stereo not drawn) | < 4.00 | > 100 µM | 4.54 | > 100 µM | 4.64 | < 4.00 | < 4.00 | < 4.00 |  |  |  |  |  |
| CC(C)(C)C1CCC2(CC1)SCC(=O)N2NC(=O)C12CC3CC(CC(C3)C1)C2 (stereo not drawn) | < 4.00 | > 100 µM | < 4.00 | > 20 µM | 4.47 | < 4.00 | 4.28 | < 4.00 |  |  |  |  |  |
| CC1SC2(CCC(C(C)(C)C)CC2)N(NC(=O)C23CC4CC(CC(C4)C2)C3)C1=O (stereo not drawn) | < 4.00 | > 100 µM | < 4.00 | > 100 µM | < 4.00 | < 4.00 | < 4.00 | < 4.00 |  |  |  |  |  |
| O=C1CSC2(CCC(c3ccccc3)CC2)N1NC(=O)C12CC3CC(CC(C3)C1)C2 (stereo not drawn) | < 4.00 | > 100 µM | < 4.00 | > 20 µM | < 4.00 | < 4.00 | < 4.00 | < 4.00 |  |  |  |  |  |
| CC1SC2(CCC(c3ccccc3)CC2)N(NC(=O)C23CC4CC(CC(C4)C2)C3)C1=O (stereo not drawn) | < 4.00 | 42 µM | < 4.00 | 20 µM | < 4.00 | < 4.00 | < 4.00 | < 4.00 |  |  |  |  |  |
| Cc1nc2sccn2c1C(=O)NN1C(=O)C(C)SC12CCC(C)CC2 (stereo not drawn) | < 4.00 | > 100 µM | 5.17 | > 100 µM | 5.05 | < 4.00 | < 4.00 | < 4.00 |  |  |  |  |  |
| NC12CC3CC(CC(C3)C1)C2 [AMANTADINE] | < 3.30 | > 500 µM | 3.65 | > 500 µM | 3.68 | 4.24 | 4.12 | < 3.30 |  |  |  |  |  |
| NC(=O)c1ncn([C@@H]2O[C@H](CO)[C@@H](O)[C@H]2O)n1 [RIBAVIRIN] | 7.03 | > 100 µM |  | > 20 µM |  |  |  | 6.85 |  |  | 5.07 | 5.05 | 5.08 |
| CC(N)C12CC3CC(CC(C3)C1)C2 (stereo not drawn) [RIMANTADINE] | < 3.30 | 218 µM | 4.35 |  | 4.40 | 5.57 | 5.60 | < 3.30 |  |  |  |  |  |
| CC(=O)N[C@H]1[C@H]([C@H](O)[C@H](O)CO)OC(C(=O)O)=C[C@@H]1NC(=N)N [ZANAMIVIR] | 7.14 | > 100 µM | 4.92 | > 100 µM | 4.28 | 6.36 | 6.32 | 7.20 |  |  |  |  |  |
